Tests used:
Trypanosoma cruzi [1] = test: Antitrypanosomal activity against Trypanosoma cruzi Sylvio X-10 amastigotes infected in African green monkey Vero cells assessed as eradication of amastigotes after 72 hrs by Giemsa staining-based assay; conditions: Sylvio X-10, Vero
Trypanosoma cruzi [2] = test: Antitrypanosomal activity against Trypanosoma cruzi Tulahuen 2 epimastigotes assessed as growth inhibition after 5 days; format: functional, organism-based
Summary of the method: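 Epimastigotes were grown axenically at 28 °C in BHI-tryptose with 5% FBS and seeded from a 5–7 day culture at 1 × 10⁶ cells/mL. Drug from a DMSO stock was added (final DMSO ≤0.4%; the control contained 0.4% DMSO). Duplicates were run. A600 was read at day 5, and % inhibition was calculated relative to day-0 and control readings. IC50 = concentration that halves the absorbance ratio.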

Trypanosoma cruzi [3] = test: Antitrypanosomal activity against Trypanosoma cruzi Sylvio X-10 amastigotes infected in African green monkey Vero cells assessed as eradication of amastigotes after 5 days by Giemsa staining-based assay; format: functional, organism-based; conditions: Sylvio X-10, Vero, 120 h
Summary of the method: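 VERO cells in RPMI 1640 with 10% hiFCS were allowed to adhere for 24 h at 37 °C in 5% CO₂, then infected with tissue-derived trypomastigotes at 10:1. Free parasites were washed off after 24 h, and cultures were treated at five compound doses (text gives 72 h / 5 days). Cultures were methanol-fixed and Giemsa-stained, and infected cells were counted among 300. Quadruplicates were run in three independent experiments. IC50/IC90 were obtained by sigmoidal regression.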

[4] = Stability of the compound in aqueous solution assessed as compound remaining at 1 mM at pH 7.4 after 1 hr by TLC analysis; format: physicochemical; conditions: for remaining at 1 h, 1000 µM: aqueous solution, pH 7.4, read-out: Stability
Summary of the method: (§1)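 DMSO stocks diluted to final 1 mM in KCl·HCl pH 1.0, citrate pH 6.0, Tris·HCl pH 7.4 or borax·HCl pH 9.0 buffer. Incubated 1 h at 37 °C, then ethyl acetate extracts checked by TLC for decomposition products.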

[5] = Stability of the compound in aqueous solution assessed as compound remaining at 1 mM at pH 6 after 1 hr by TLC analysis; format: physicochemical; conditions: for remaining at 1 h, 1000 µM: aqueous solution, pH 6, read-out: Stability
Summary of the method: as §1

Salmonella typhimurium [6] = test: Mutagenic activity in Salmonella typhimurium TA98 at 5 to 400 ug/plate by Ames test; format: toxicity, organism-based; conditions: salmonella enterica subsp. enterica serovar typhimurium
Summary of the method: (§2)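 Ames plate-incorporation assay with S. typhimurium TA98 in Vogel-Bonner E minimal glucose agar. Toxicity toward the bacteria was checked first. DMSO solutions were run in triplicate at five consecutive third-dilutions, starting at the highest non-toxic dose. Positive controls were 4-nitro-o-phenylenediamine (20.0 μg/plate) and 2-aminofluorene (10.0 μg/plate); DMSO was the negative control. Revertants were counted manually. A compound was called mutagenic when revertants were at least twice the negative control at two or more consecutive doses.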

Salmonella typhimurium [7] = test: Mutagenic activity in Salmonella typhimurium TA98 at 5 to 400 ug/plate by Ames test in presence of mouse liver S9 fraction; format: toxicity, organism-based; conditions: salmonella enterica subsp. enterica serovar typhimurium
Summary of the method: as §2

[8] = Stability of the compound in aqueous solution assessed as compound remaining at 1 mM at pH 9 after 1 hr by TLC analysis; format: physicochemical; conditions: for remaining at 1 h, 1000 µM: aqueous solution, pH 9, read-out: Stability
Summary of the method: as §1

[9] = Selectivity index, ratio of IC50 for human RBC to IC50 for Trypanosoma cruzi Sylvio X-10 amastigotes
Summary of the method: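 Hemolysis: washed human erythrocytes (2% w/v in PBS) incubated 24 h at 37 °C with compound at final 50, 100 and 200 μM. Ten replicates per concentration. Hemoglobin release read at 405 nm against water lysis as 100%; amphotericin B 1.5 μM was the positive control. SI = IC50 red cells / parasite IC50 (Sylvio X-10 amastigotes or Tulahuen 2 epimastigotes).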

Salmonella typhimurium [10] = test: Mutagenic activity in Salmonella typhimurium TA98 at 0.005 to 0.4 ug/plate by Ames test; format: toxicity, organism-based; conditions: salmonella enterica subsp. enterica serovar typhimurium
Summary of the method: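 Direct plate incubation on minimal glucose agar (Vogel-Bonner E). Compound toxicity to the bacteria was checked first. DMSO solutions were tested at five consecutive 3-fold dilutions, starting from the highest non-toxic dose, in triplicate, without metabolic activation. DMSO served as negative control. Revertants were counted manually; mutagenic = revertants at least double the negative control at two or more consecutive doses.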

Salmonella typhimurium [11] = test: Mutagenic activity in Salmonella typhimurium TA98 at 0.005 to 0.4 ug/plate by Ames test in presence of mouse liver S9 fraction; format: toxicity, organism-based; conditions: salmonella enterica subsp. enterica serovar typhimurium
Summary of the method: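 Plate-incorporation Ames test on minimal glucose agar with 500 μL Aroclor-treated mouse liver S9 added. DMSO solutions were tested at five consecutive 3-fold dilutions from the highest non-toxic dose, in triplicate, with a DMSO negative control. Revertants were counted manually; a compound was scored mutagenic when revertants were at least twice the negative control for two or more consecutive doses.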

[12] = Selectivity index, ratio of IC50 for African green monkey Vero cells to IC50 for Trypanosoma cruzi Sylvio X-10 amastigotes; format: toxicity, cell-based; conditions: read-out: Ratio IC50
Summary of the method: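 VERO cytotoxicity: cells exposed 48 h at 37 °C, 5% CO2 to serial dilutions from a maximum of 2000 μM (DMSO stocks; DMSO <0.1% control); growth inhibition read by MTT at 570 nm. Amastigote IC50: Sylvio X-10-infected VERO cells, five doses, infected cells counted among 300 (Giemsa), quadruplicate, three experiments, sigmoidal fit. SI = IC50 VERO / IC50 amastigote.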

[13] = Trypanosoma cruzi, Tulahuen 2, 120 h

IC50 (Trypanosoma cruzi [2]; [13])	Structure (SMILES)	further results
8 µM	C=CCn1c(-c2ccc(OC)cc2)cs/c1=N/N=C/c1ccc([N+](=O)[O-])s1	IC90 (Trypanosoma cruzi [1]): > 25 µM; IC50 (Trypanosoma cruzi [3]): > 25 µM
10 µM	C=CCn1c(-c2ccc(Cl)cc2)cs\c1=N/N=C/C=C/c1ccc([N+](=O)[O-])s1	IC90 (Trypanosoma cruzi [1]): 25.4 µM; IC50 (Trypanosoma cruzi [3]): 16.9 µM
> 25 µM	C=CCn1c(-c2ccc(Cl)cc2)cs/c1=N/N=C/c1cccs1	IC50 (Trypanosoma cruzi [3]): 8 µM
2.9 µM	Br.C=CCn1c(-c2ccc(Br)cc2)cs\c1=N/N=C/C=C/c1ccco1	remaining at 1 h, 1000 µM [4]: > 95%; remaining at 1 h, 1000 µM [5]: > 95%; Activity (Salmonella typhimurium [6]): Non-toxic; Activity (Salmonella typhimurium [7]): Non-toxic; remaining at 1 h, 1000 µM [8]: > 95%
> 25 µM	C=CCn1c(C)cs\c1=N/N=C/C=C/c1ccccc1	–
> 25 µM	C=CCn1c(-c2ccccc2)cs/c1=N\N=C\c1ccc(S(=O)(=O)O)o1	–
15 µM	C=CCn1c(-c2ccc(Cl)cc2)cs/c1=N\N=C\c1ccc2c(c1)[n+]([O-])c(C)c(C)[n+]2[O-]	–
> 25 µM	C=CCn1c(-c2ccc(OC)cc2)cs\c1=N/N=C/C=C/c1cccs1	–
> 25 µM	C=CCn1c(-c2ccc(Cl)cc2)cs\c1=N/N=C/C=C/c1cccs1	–
20 µM	C=CCn1c(-c2ccccc2)cs/c1=N/N=C/c1ccc([N+](=O)[O-])s1	–
> 25 µM	C=CCn1c(-c2ccccc2)cs\c1=N/N=C/C=C/c1ccccc1	–
> 25 µM	C=CCn1c(-c2ccc(Cl)cc2)cs/c1=N\N=C\c1ccc(Cl)cc1	–
14 µM	C=CCn1c(-c2ccc(Cl)cc2)cs/c1=N/N=C/c1ccc([N+](=O)[O-])s1	IC90 (Trypanosoma cruzi [1]): > 25 µM; IC50 (Trypanosoma cruzi [3]): > 25 µM
14.6 µM	C=CCn1c(-c2ccc(Cl)cc2)cs/c1=N\N=C\c1ccsc1	–
> 25 µM	C=CCn1c(C)cs/c1=N\N=C\c1ccc(S(=O)(=O)O)o1	–
> 25 µM	C=CCn1c(-c2ccc3ccccc3c2)cs\c1=N/N=C/C=C/c1cccs1	–
6 µM	C=CCn1c(-c2ccccc2)cs/c1=N\N=C\c1ccc([N+](=O)[O-])s1	IC50 (Trypanosoma cruzi [3]): 25 µM; selectivity ratio [12]: 5
> 25 µM	C=CCn1c(-c2ccc([N+](=O)[O-])cc2)cs\c1=N/N=C/C=C/c1cccs1	–
4.9 µM	C=CCn1c(-c2ccc(OC)cc2)cs\c1=N/N=C/C=C/c1ccco1	remaining at 1 h, 1000 µM [4]: > 95%; remaining at 1 h, 1000 µM [5]: > 95%; Activity (Salmonella typhimurium [6]): Non-toxic; Activity (Salmonella typhimurium [7]): Non-toxic; remaining at 1 h, 1000 µM [8]: > 95%
> 25 µM	C=CCn1c(-c2ccc(Br)cc2)cs\c1=N/N=C/C=C/c1cccs1	–
> 25 µM	C=CCn1c(-c2ccccc2)cs/c1=N/N=C/c1cccs1	–
> 25 µM	C=CCn1c(C)cs/c1=N\N=C\c1ccco1	–
> 25 µM	C=CCn1c(-c2ccccc2)cs\c1=N/N=C/C=C/c1cccs1	–
> 25 µM	Br.C=CCn1c(-c2ccc([N+](=O)[O-])cc2)cs\c1=N/N=C/C=C/c1ccco1	Activity (Salmonella typhimurium [6]): Toxic; Activity (Salmonella typhimurium [7]): Toxic
> 25 µM	C=CCn1c(-c2ccccc2)cs/c1=N\N=C\c1ccco1	–

The remaining lines, values behind:

Structure (SMILES)	IC50 (Trypanosoma cruzi [2]; [13])	further results
S=C(N/N=C/C=C/c1ccco1)Nc1ccccc1	11 µM	–
S=C(N/N=C/C=C/C=C/c1cccs1)Nc1ccccc1	1.7 µM	IC90 (Trypanosoma cruzi [1]): > 25 µM; IC50 (Trypanosoma cruzi [3]): > 25 µM
O=C1CS/C(=N\N=C\c2ccc([N+](=O)[O-])s2)N1	> 25 µM	–
C=CCN1C(=O)CS/C1=N\N=C\c1cccs1	> 25 µM	–
C[C@@H]1[C@H](O)[C@@H](C)/C=C/C=C/C=C/C=C/C=C/C=C/C=C/[C@H](O[C@@H]2O[C@H](C)[C@@H](O)[C@H](N)[C@@H]2O)C[C@@H]2O[C@](O)(C[C@@H](O)C[C@@H](O)[C@H](O)CC[C@@H](O)C[C@@H](O)CC(=O)O[C@H]1C)C[C@H](O)[C@H]2C(=O)O [AMPHOTERICIN B]	–	IC50 (Trypanosoma cruzi [3]): 1.1 µM; Ratio IC50 [9]: 10
N/C(S)=N/N=C/c1ccc([N+](=O)[O-])s1	25 µM	–
C=CCNC(=S)N/N=C/c1ccc(O)cc1	> 25 µM	–
C=CCNC(=S)N/N=C/C=C/c1cccs1	> 25 µM	Activity (Salmonella typhimurium [6]): Non-toxic; Activity (Salmonella typhimurium [7]): Non-toxic
O=C1CS\C(=N/N=C/C=C/c2ccco2)N1c1ccccc1	> 25 µM	–
C=CCNC(=S)N/N=C/c1ccnc2ccccc12	17 µM	–
O=C1CS/C(=N\N=C\c2ccc([N+](=O)[O-])s2)N1c1ccccc1 (stereo in doubt; 13)	–	IC50 (Trypanosoma cruzi [2]): > 25 µM
Cc1cs/c(=N\N=C\c2cccs2)n1-c1ccccc1	> 25 µM	–
Cc1cs/c(=N/N=C/C=C/c2ccco2)n1-c1ccccc1	25 µM	–
C=CCNC(=S)N/N=C/c1cc2ccccc2o1	> 25 µM	–
C(=C\c1ccco1)/C=N/N=c1/scc(-c2ccccc2)n1-c1ccccc1	5 µM	–
C=CCN1C(=O)CS\C1=N/N=C/C=C/c1ccco1	> 25 µM	–
O=C1CS/C(=N\N=C\c2ccc([N+](=O)[O-])s2)N1c1ccccc1 (stereo in doubt; 10)	13 µM	IC90 (Trypanosoma cruzi [1]): > 25 µM; IC50 (Trypanosoma cruzi [3]): > 25 µM
O=[N+]([O-])c1ccc(/C=N/N=c2\scc(-c3ccccc3)n2-c2ccccc2)s1	> 25 µM	–
C=CCn1c(C)cs/c1=N\N=C\c1ccc([N+](=O)[O-])s1	10 µM	Activity (Salmonella typhimurium [10]): Non-toxic; Activity (Salmonella typhimurium [11]): Non-toxic; IC50 (Trypanosoma cruzi [3]): 10.5 µM

Structure (SMILES)	IC50 (Trypanosoma cruzi [2]; [13])	further results
C=CCNC(=S)N/N=C/c1cncc(Br)c1	> 25 µM	–
C=CCN1C(=O)CS/C1=N/N=C\c1ccc(Cl)cc1	> 25 µM	–
C(=N\N=c1/scc(-c2ccccc2)n1-c1ccccc1)/c1ccccc1	> 25 µM	–
CC(=O)N(C1=NN(C(C)=O)C(c2cccs2)S1)c1ccccc1 (stereo not drawn)	> 25 µM	–
O=C1CS\C(=N/N=C\C=C\C=C\c2cccs2)N1c1ccccc1	> 25 µM	–
C=CCN(C(C)=O)C1=NNC(c2cccs2)S1 (stereo not drawn)	> 25 µM	–
C=CCN(C(C)=O)C1=NNC(c2ccc([N+](=O)[O-])s2)S1 (stereo not drawn)	> 25 µM	–
C=CCN1C(=O)CS/C1=N\N=C\c1ccc([N+](=O)[O-])s1	> 25 µM	IC90 (Trypanosoma cruzi [1]): > 25 µM; IC50 (Trypanosoma cruzi [3]): > 25 µM
C=CCNC(=S)N/N=C/c1ccc(SC)cc1	10 µM	–
C=CCNC(=S)N/N=C/c1ccc2c(c1)OCO2	> 25 µM	–
C=CCNC(=S)N/N=C/c1ccsc1	> 25 µM	–
O=[N+]([O-])c1ccc(/C=N/NC(=S)Nc2ccccc2)s1	4 µM	IC50 (Trypanosoma cruzi [3]): 4.1 µM; selectivity ratio [12]: 20
C=CCN(C(C)=O)C1=NN(C(C)=O)C(/C=C/c2ccco2)S1 (stereo not drawn)	> 25 µM	–
S=C(N/N=C/c1ccccc1)Nc1ccccc1	19 µM	–
C=CCN1C(=O)CS\C1=N/N=C\C=C\C=C\c1cccs1	> 25 µM	–
C=CCNC(=S)N/N=C/c1ccc(Cl)cc1	11 µM	–
C=CCNC(=S)N/N=C/C=C/c1ccccc1	6.6 µM	–
C=CCn1c(C)cs/c1=N\N=C\c1cccs1	> 25 µM	IC90 (Trypanosoma cruzi [1]): > 25 µM; IC50 (Trypanosoma cruzi [3]): > 25 µM; Stability ([4]; buffer, pH 7.4, 1 h, 1000 µM): Unstable; Stability ([5]; buffer, pH 6, 1 h, 1000 µM): Unstable; Stability ([8]; buffer, pH 9, 1 h, 1000 µM): Unstable
C=CCNC(=S)N/N=C/c1ccc2ccccc2c1	5.4 µM	–
